Source: PubChem
Most compounds without a hit are left out; they make up all but 1.2% or so of the library.
FN deposition inh: fibronectin deposition inhibition; AH1F fibroblasts, Alexa488-fibronectin deposition fluorescence, overnight; inhibition, % at 12.6 µM; 350,000 compounds, 0.086% hits; AID 743247;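 active = mean inhibition across replicates of 30% or more, regardless of how many single replicates reach that level; inconclusive = mean under 30% yet at least half of replicates reach 30%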;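 note: positive control wells lacked labelled fibronectin entirely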
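material = AH1F fibroblast monolayer depositing Alexa488-labelled fibronectin into matrix | amount = 10000 AH1F cells/well | buffer or medium = DMEM plus 2% serum, read in PBS | incubation = 1 h cell adhesion before compound, then overnight fibronectin incubation | detection = fluorescence at 485 nm excitation, 525 nm emission | evaluation = percent inhibition as loss of matrix-bound fibronectin fluorescence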
SR-BI DiI-HDL act: activators of SR-BI mediated HDL lipid uptake | 320,000 compounds, 0.096% hits | CHO ldlA[mSR-BI] cells, DiI-HDL uptake fluorescence, 3 h; 100 = double the neutral-control signal | activation, % at 12.5 µM;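 active = mean replicate activation of at least 60% and every replicate at or above 60%; inconclusive = mean or all-replicate condition met, but not both; inactive = mean below 60% and not all replicates reaching 60%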;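 note: 0% = median plate neutral-control signal and 100% = twice that signal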
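system = CHO ldlA[mSR-BI] cells, LDL receptor-null, SR-BI overexpressing | medium = Ham's F12 with 0.5% BSA, HEPES 25 mM, pH 7.4 | probe or stimulus = DiI-HDL 10 µg/mL | compound dosing = single-point compound dose | incubation = compound exposure 3 h, 37 °C | technique = DiI fluorescence, bottom read | read-out = cell-associated DiI fluorescence as measure of HDL uptake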
Efflux pump mplx: inhibitors of Candida antifungal efflux pumps expressed in yeast | S. cerevisiae Candida pump triplex, Nile Red efflux | inhibition, % at 10 µM | 330,000 compounds, 0.44% hits | AID 485275;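 active = plate passing quality check with inhibition over a set limit, or well fluorescence over plate mean plus 4 SD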;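 note: Nile Red retained in pooled yeast measured as flow cytometry median fluorescence; 0% = buffer negative control and 100% = Enniatin B positive control; higher means more Nile Red kept so more efflux inhibition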
CaV13 FRET inh: Disruptors of the CACNA1D IQ motif to Ca2+-dependent inactivation inhibitor domain association, primary screening, Förster resonance energy transfer in intact living …; HEK cells, CFP/YFP FRET ICDI-IQ, plate reader, 10 min; percent FRET-ratio fall versus neutral wells; inhibition, % at 12.3 µM; 340,000 compounds, 0.098% hits;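 active = mean replicate inhibition of at least 30% and at least 1% of replicates passing that level; inconclusive = only one of the two criteria is met; inactive = neither criterion is met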;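 note: 0% = median of the neutral control wells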
SR-BI HDL uptake: mouse SR-BI HDL lipid transfer inhibition | ldlA[mSR-BI] CHO cells, DiI-HDL uptake fluorescence, 3 h | 320,000 compounds, 0.96% hits | inhibition, % at 12.5 µM | Q61009;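 active = mean replicate inhibition of at least 70% and a set share of replicates each scoring 70 or more; inconclusive = meets just one of the two criteria; inactive = fails both criteria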;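 note: 0% = median of neutral control wells and 100% = median of positive control wells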
Target sequence (Q61009 whole entry, looked up): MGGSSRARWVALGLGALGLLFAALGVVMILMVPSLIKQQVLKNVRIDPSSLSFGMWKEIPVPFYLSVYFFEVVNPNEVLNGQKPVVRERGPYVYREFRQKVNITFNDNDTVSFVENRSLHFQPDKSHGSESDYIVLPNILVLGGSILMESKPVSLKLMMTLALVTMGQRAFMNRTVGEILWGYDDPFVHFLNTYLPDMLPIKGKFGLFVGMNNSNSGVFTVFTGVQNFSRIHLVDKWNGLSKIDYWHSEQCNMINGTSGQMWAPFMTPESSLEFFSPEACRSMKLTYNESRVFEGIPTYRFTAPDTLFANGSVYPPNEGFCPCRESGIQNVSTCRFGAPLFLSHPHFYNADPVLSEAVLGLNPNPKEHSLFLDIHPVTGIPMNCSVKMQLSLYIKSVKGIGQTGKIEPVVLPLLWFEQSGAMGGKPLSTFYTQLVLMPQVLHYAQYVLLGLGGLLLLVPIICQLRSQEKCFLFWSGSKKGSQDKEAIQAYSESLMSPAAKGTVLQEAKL
* = called active by the depositor; ? = inconclusive; . = no result given; + = active, no number; ! = repeats disagree.

SMILES | FN deposition inh | SR-BI DiI-HDL act | Efflux pump mplx | CaV13 FRET inh | SR-BI HDL uptake
Brc1cc2c(cc1C1Nc3ccccc3C3C=CCC31)OCO2 (configuration not stated) | 3 | -55 | 0 | -5 | 55
Cc1ccc(S(=O)(=O)ON=C2CCN(S(=O)(=O)c3ccccc3)CC2)cc1 | 1 | -3 | 0 | -3 | 3
c1ccc(C2=Nn3c(nnc3-c3ccncc3)SC2)cc1 | 3 | 13 | 0 | -5 | -13
CCCCN1C(=O)/C(=C/C=C2\Oc3ccccc3N2CC)SC1=S | -104 | -89 | . | -3 | 89*
CCOc1cc(Br)cc(/C=N/NC(=O)c2cccnc2)c1O | 9 | -80 | 0 | -26 | 80*
CCOC(=O)N1CCC(N2C(=O)c3cc(C(=O)NC4CCCCC4)ccc3C2O)CC1 (configuration not stated) | 11 | -44 | 0 | 38* | 44
CCNc1sc(C(=O)c2cccs2)c(N)c1-c1nc2ccccc2s1 | . | -97 | 0 | -7 | 98*
COc1cc(CN2CCN(C(=O)c3ccc(-c4ccccc4)cc3)CC2)cc(OC)c1OC | . | -84 | 0 | -6 | 84*
COc1ccc(S(=O)(=O)N2C[C@@H](O)COC[C@@H]3O[C@H](CC(=O)NCCN4CCCCC4)CC[C@H]32)cc1 | 1 | . | . | . | .
O=C1C(NS(=O)(=O)c2cccs2)=C(N2CCN(c3cccc(Cl)c3)CC2)C(=O)c2ccccc21 | . | -81 | 0 | . | 81*
CN(CCOc1ccc(Br)cc1)CC(O)c1ccccc1 (configuration not stated) | -3 | 18 | 5.3* | -20 | -18
O=C(COC(=O)CCc1c[nH]c2ccccc12)Nc1ccccc1 | 5 | 20 | . | -1 | -20
COCC(=O)Nc1ccc2c(c1)C(=O)N(C)[C@H]1CC[C@H](CC(=O)NCc3ccccc3)O[C@H]1CO2 | -9 | . | . | . | .
CC(=O)NC[C@@H]1[C@@H](c2ccc(-c3ccccc3)cc2)[C@H](CO)N1C(=O)C1CC1 | 11 | . | . | . | .
O=C(c1ccc(NS(=O)(=O)c2cccc([N+](=O)[O-])c2)cc1)N1CCCCCC1 | 0 | -4 | 0 | -6 | 4
O=C(c1cc([N+](=O)[O-])ccc1N1CCCCC1)N1CCc2ccccc21 | -22 | -76 | 0 | -3 | 76*
CO[C@H]1CN(C)C(=O)c2ccc(NC(=O)c3ccccc3)cc2OC[C@H](C)N(CC2CC2)C[C@H]1C | -5 | . | . | . | .
O=C(Cc1ccccc1)N[C@H]1C=C[C@@H](CC(=O)N2CCOCC2)O[C@@H]1CO | -1 | . | . | . | .
Cc1cc(OCc2nc(N)nc(N)c2-c2ccc(Cl)c(Cl)c2)ccc1[N+](=O)[O-] | 34* | -25 | . | -4 | 25
COc1ccc(OC)c(NC(=O)c2cc(-c3ccc(C)cc3O)n[nH]2)c1 | . | -66 | 0 | -6 | 66
CCOC(=O)CSc1nc(C2CC2)cc(-c2ccc(F)cc2)c1C#N | 3 | -72 | 0 | . | 72*
COc1ccc(-c2ccc3c(c2)O[C@@H](CN(C)C)[C@@H](C)CN([C@@H](C)CO)S3(=O)=O)cc1 | 2 | . | . | . | .
CCN(CC)c1ccc2cc(S(=O)(=O)c3ccc(Cl)cc3)c(=O)oc2c1 | -2 | 18 | 0 | + | -18
C=CCOC(=O)C(C#N)c1nc2ccccc2nc1N1CCN(Cc2ccccc2)CC1 (configuration not stated) | . | -84 | 0 | -6 | 84*
Cc1nnc(SCC(=O)NC23CC4CC(CC(C4)C2)C3)s1 | . | 1 | 0 | -6 | -1
SMILES | FN deposition inh | SR-BI DiI-HDL act | Efflux pump mplx | CaV13 FRET inh | SR-BI HDL uptake
OC(CNC1CCCc2ccccc21)COc1c(Cl)cccc1Cl (configuration not stated) | 42* | 2 | 0 | -9 | -2
CC1CCN(C2=C(NS(=O)(=O)c3ccccc3)C(=O)c3ccccc3C2=O)CC1 | 3 | . | 0 | -4 | .
COC(=O)C1=C(C)NC(=O)NC1c1ccc(N2CCC(c3ccccc3)=N2)cc1 (configuration not stated) | 5 | -78 | 0 | -4 | 78*
O=C(NNC(=O)c1ccccc1O)c1ccc(Cl)cc1 | -6 | -88 | 0 | -4 | 88*
CO[C@H]1CN(C)C(=O)c2cc(NC(=O)NC(C)C)ccc2OC[C@H](C)N(C(=O)NC(C)C)C[C@@H]1C | 0 | . | . | . | .
C[C@H](CO)N1C[C@H](C)[C@@H](CN(C)C(=O)c2ccccc2)OCCCC[C@H](C)Oc2ccc(NS(=O)(=O)c3ccccc3)cc2C1=O | -7 | . | . | . | .
Oc1ccccc1Nc1nc(-c2ccccc2O)nc2ccccc12 | 5 | -93 | 0 | -2 | 93*
COc1cccc(C(=O)/C=C/c2ccc(OCC#N)c(OC)c2)c1 | 14 | 7 | 0 | -6 | -7
c1ccc2oc(C3=NNC(=NC4CC4)SC3)cc2c1 | -8 | -82 | 0 | -17 | 82*
COc1ccc(C2C(C(C)=O)=C(C)N=c3s/c(=C\c4cc(C)n(C)c4C)c(=O)n32)c(OC)c1 (configuration not stated) | -8 | 6 | 2.5* | -16 | -6
CCOc1ccccc1NC(=O)Nc1cccc(C(C)=O)c1 | -1 | -78 | 0 | -5 | 78*
COc1ccc(CNC(=O)C[C@H]2C=C[C@H](NC(=O)c3ccc4c(c3)OCO4)[C@H](CO)O2)cc1 | -3 | . | . | . | .
CCCC(=O)Nc1ccc2c(c1)C(=O)N(C)C[C@@H](OC)[C@@H](C)CN(C(=O)CC)[C@@H](C)CO2 | 4 | . | . | . | .
CN1/C(=C/c2cccc[n+]2CCO)Sc2ccccc21 | 8 | 2 | 0 | -20 | -2
C[C@@H]1CCCCO[C@H](CN(C)C(=O)Nc2ccc3c(c2)OCO3)[C@@H](C)CN([C@@H](C)CO)C(=O)c2cc(NS(=O)(=O)c3ccccc3)ccc2O1 | -10 | . | . | . | .
O=C1CC(SC(=Nc2ccccc2)Nc2ccccc2)C(=O)N1c1cccc2ccccc12 (configuration not stated) | . | -93 | 0 | -5 | 93*
CO[C@H]1CN(C)C(=O)c2ccc(NC(=O)C3CC3)cc2OC[C@H](C)N(C(=O)C2CCCCC2)C[C@@H]1C | -6 | . | . | . | .
O=C(O)CSc1cc(NS(=O)(=O)c2ccc(Br)cc2)c2ccccc2c1O | 6 | 0 | 0 | -2 | 0
CCOC(=O)c1c(C)[nH]c(C(=O)N/N=C\c2ccccc2O)c1C | 7 | -85 | 0 | -5 | 85*
CN1C(=O)c2cc(NC(=O)c3ccc(F)c(F)c3)ccc2OC[C@@H]2O[C@@H](CC(=O)N3CCOCC3)CC[C@H]21 | -2 | . | . | . | .
CC(=O)C1=C(c2ccc(Br)cc2)C(=O)c2ccccc2C1=O | 39* | -31 | 0 | -3 | 31
CC(C)NC(=O)N(C)C[C@@H]1OCCCC[C@@H](C)Oc2ccc(NS(=O)(=O)c3ccc(F)cc3)cc2C(=O)N([C@@H](C)CO)C[C@H]1C | -1 | . | . | . | .
CCC(C)C(=O)N1CCc2cc(-c3csc(N)n3)ccc21 (configuration not stated) | . | -54 | 0 | 1 | 54
CCOc1cc(C(=O)N/N=C\c2cn(CC)nc2C)cc(OCC)c1OCC | -5 | -81 | 1 | -5 | 81*
